From PubChem BioAssay AID493081 (Broad Institute, 2011)
Activity calls are given as the source filed them.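 How the source made its calls: active means fitted half-maximal dose of growth inhibition at or below ten times the top valid tested dose; inconclusive means flat fit with moderate inhibition, or poor fit quality; inactive means the rest.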

test system: not listed separately; assay: Candida CaCi-2 inhibitors alongside fluconazole – CaCi-2 isolate, dry powder retest, no file, confirmation (AID 493081); details: C. albicans CaCi-2 + fluconazole, Alamar Blue, 48 h; at 12 µM (top of the series)
Outline: (§1)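 Schedule – 48 h at 37 °C, then 2 h dye step · Assay system – Candida albicans clinical isolate CaCi-2, fluconazole-resistant strain · Detection – Alamar Blue fluorescence, excitation 544 nm, emission 590 nm · Reagent – fluconazole at 8 µg/mL throughout the growth period · Read-out – fungal growth from fluorescence, lower signal meaning growth inhibition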

| SMILES | activity change, negative = growth inhibition |
| --- | --- |
| O=C1OCCC1n1nc(-c2ccccc2)c2ccccc21 (stereo not given) | -11.6% (inactive) |
| COc1ccc(-c2n[nH]c3ccccc23)cc1 | -24.1% (inactive) |
| O=C(Cn1nc(-c2ccccc2)c2ccccc21)OC1CCC1 | -23.5% (inactive) |
| CCC(=O)Cn1nc(-c2ccccc2)c2ccccc21 | -16.1% (inactive) |
| O=C(Cn1c2ccccc2c2ccncc21)N1CCCCC1 | -31.9% (inactive) |
| COC(=O)C(C)(C)n1nc(-c2ccccc2)c2ccccc21 | -6.64% (inactive) |
| COC(=O)CCCn1nc(-c2ccccc2)c2ccccc21 | -23.8% (inactive) |
| FC(F)(F)c1ccc(-c2n[nH]c3ccccc23)cc1 | -27.3% (inactive) |
| COC(=O)Cn1nc(-c2ccccc2)c2cccc(C(F)(F)F)c21 | 1.65% (inactive) |
| CCCCn1nc(-c2ccccc2)c2ccccc21 | 19.1% (inactive) |
| O=C(O)Cn1nc(-c2ccccc2)c2ccccc21 | -9.2% (inactive) |
| COC(=O)Cn1nc(-c2ccccc2)c2ccc(C(F)(F)F)cc21 | -26.8% (inactive) |

test system: C. albicans CaCi-2 (fluconazole-resistant clinical isolate) + fluconazole, Alamar Blue, 48 h; assay: as above; details: not given
Outline: as §1

| SMILES | AC50 [nM] |
| --- | --- |
| O=C(Cn1c2ccc(F)cc2c2nc3n(c(=O)c21)CCS3)N1CCCCCC1 | 629 |
| O=C(Cn1c2ccccc2c2nc3n(c(=O)c21)CCS3)N1CCCCC1 | 606 |
| COC(=O)Cn1nc(-c2ccccc2)c2ccccc21 | 1270 |
| O=C(Cn1c2ccc(F)cc2c2nc3n(c(=O)c21)CCS3)N1CCCC1 | 608 |
| CC1CCN(C(=O)Cn2c3ccccc3c3nc4n(c(=O)c32)CCS4)CC1 | 1790 |
| COC(=O)Cn1nc(-c2cccc(F)c2)c2ccccc21 | 8120 |
| O=C(Cn1c2ccccc2c2nc3n(c(=O)c21)CCS3)N1CCCC1 | 835 |
| CCN(CC)C(=O)Cn1c2ccc(F)cc2c2nc3n(c(=O)c21)CCS3 | 69 |
| COC(=O)Cn1nc(-c2ccccc2C)c2ccccc21 | 6140 |
| O=C(Cn1c2ccccc2c2nc3n(c(=O)c21)CCS3)N1CCOCC1 | 1610 |
| COC(=O)Cn1nc(-c2ccc(F)cc2)c2ccccc21 | 8180 |
| CCN(CC)C(=O)Cn1c2ccccc2c2nc3n(c(=O)c21)CCS3 | 7430 |
| O=C(Cn1c2ccc(F)cc2c2nc3n(c(=O)c21)CCS3)N1CCCCC1 | 413 |
